Test results as given in article PMC3558928 (Chemistry & biology, 2013).

Key:
WRN^short (WRN^500–946) = WRN^short (WRN^500–946) (Homo sapiens, UniProt Q14191); experiment: Gel-based DNA unwinding assay, truncated WRN; type: biochemical
[1] = target: WRN^long (full length WRN) (Homo sapiens, UniProt Q14191); experiment: Gel-based DNA unwinding assay, full length WRN; type: biochemical
BLM [2] = target: T1, BLM (Homo sapiens, UniProt P54132); experiment: BLM disruption of D-loop, Holliday junction and G-quadruplex substrates; type: biochemical
PSNG13 cells [3] = experiment: γ-H2AX focus formation after mitomycin C, PSNG13; type: cell-based, human; conditions: with or without MMC, p>0.05
PSNF5 cells [4] = experiment: WST-1 proliferation assay, PSNF5; type: cell-based, human; conditions: PSNF5 (BLM+); 24–72 hours
PSNG13 cells [5] = experiment: Sister chromatid exchange; type: cell-based, human
Method in brief: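 Stable transfectants of SV40-transformed Bloom syndrome fibroblast line GM08505 were used: PSNF5 (Flag-BLM) and PSNG13 (empty vector). Cells were left untreated or exposed to test compound, with exposures in the 24–72 hr range. Sister chromatid exchanges were scored as frequency per chromosome and number per chromosome.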

PSNF5 cells [6] = experiment: Clonogenic survival, sensitization to aphidicolin, PSNF5; type: cell-based, human; conditions: ML216 24 hours before aphidicolin, p<0.01
Method in brief: (§1)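 Isogenic SV40-transformed Bloom syndrome fibroblasts (GM08505 background): PSNF5 stably expresses Flag-tagged BLM, PSNG13 carries empty vector. Cells were exposed to test compound for 24 hr, then aphidicolin was added at graded concentrations for a further 24 hr. Cells were washed and grown in drug-free medium for up to 12 days to form colonies. Survival curves come from three independent experiments (mean, SD).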

BLM [7] = target: T1, BLM; experiment: Fluorescence polarization assay of BLM binding to TAMRA-labeled oligonucleotide; conditions: dilution series; no nucleotide, ADP or ATP
BLM [8] = target: T1, BLM; experiment: Electrophoretic mobility shift assay; type: binding; conditions: ssDNA or forked duplex; increasing concentrations
PSNG13 cells [9] = experiment: Clonogenic survival, sensitization to aphidicolin, PSNG13; type: cell-based, human
Method in brief: as §1

PSNF5 cells [10] = experiment: γ-H2AX focus formation after mitomycin C, PSNF5; type: cell-based, human; conditions: ML216 and MMC versus MMC alone, p<0.05
PSNF5 cells [11] = experiment: Sister chromatid exchange; type: cell-based, human
RecQ1 = target: T2, RecQ1 (Homo sapiens, UniProt P46063); experiment: Gel-based DNA unwinding assay, RECQ1; type: biochemical
T2 sequence (P46063 1-649): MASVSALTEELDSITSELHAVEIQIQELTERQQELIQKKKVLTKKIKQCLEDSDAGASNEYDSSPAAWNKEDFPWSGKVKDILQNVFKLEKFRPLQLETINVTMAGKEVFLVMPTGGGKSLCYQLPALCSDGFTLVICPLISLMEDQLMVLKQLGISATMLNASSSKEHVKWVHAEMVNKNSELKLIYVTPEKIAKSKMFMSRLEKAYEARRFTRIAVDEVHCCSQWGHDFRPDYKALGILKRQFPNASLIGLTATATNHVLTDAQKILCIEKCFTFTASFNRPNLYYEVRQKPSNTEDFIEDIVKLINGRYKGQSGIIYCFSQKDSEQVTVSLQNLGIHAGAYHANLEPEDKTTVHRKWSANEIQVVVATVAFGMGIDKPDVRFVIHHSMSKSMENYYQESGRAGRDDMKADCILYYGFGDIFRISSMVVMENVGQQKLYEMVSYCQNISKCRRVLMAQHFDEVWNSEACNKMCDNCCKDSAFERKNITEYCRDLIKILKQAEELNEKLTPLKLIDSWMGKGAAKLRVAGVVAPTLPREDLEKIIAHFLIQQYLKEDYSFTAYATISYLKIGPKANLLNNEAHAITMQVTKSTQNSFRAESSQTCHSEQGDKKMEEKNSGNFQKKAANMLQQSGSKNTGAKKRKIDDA

human cells = experiment: Cell cycle checkpoint responses in cells; type: cell-based; conditions: 50µM, 24 hours; data not shown
PSNG13 cells [12] = experiment: WST-1 proliferation assay, PSNG13; type: cell-based, human; conditions: PSNG13 (BLM−); 24–72 hours
BLM [13] = target: T1, BLM; experiment: ssDNA-dependent ATPase activity of BLM; type: biochemical
E. coli UvrD helicase = E. coli UvrD helicase (Escherichia coli, UniProt P03018); experiment: Gel-based DNA unwinding assay, UvrD; type: biochemical
BLM^full-length = BLM^full-length (Homo sapiens, UniProt P54132); experiment: Gel-based DNA unwinding assay, forked duplex, full-length BLM; type: biochemical
WRN^+ and WRN^− cells [14] = experiment: Aphidicolin sensitization of WRN+ and WRN− fibroblasts; type: cell-based, human
WRN^+ and WRN^− cells [15] = experiment: Proliferation of WRN+ and WRN− fibroblasts; type: cell-based, human
RecQ5 = RecQ5 (Homo sapiens, UniProt O94762); experiment: Gel-based DNA unwinding assay, RECQ5; type: biochemical
BLM^636–1298 = BLM^636–1298 (Homo sapiens, UniProt P54132); experiment: Fluorescence-quenching qHTS assay of BLM DNA unwinding; type: biochemical
Method in brief: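 Quenched-fluorescence unwinding screen used bacterially expressed truncated BLM (residues 636–1298). The forked duplex substrate carries tetramethylrhodamine at the 3' end of one strand and Black Hole Quencher-2 at the 5' end of the complement. ATP-dependent unwinding raises fluorescence. Inhibition is the signal loss relative to DMSO-only controls, run as dose-response (qHTS).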

BLM [16] = target: T1, BLM; experiment: Traditional helicase assay, radiolabeled forked duplex, PAGE; type: biochemical
Method in brief: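 Substrate was gel-purified and dialysed, and its concentration was set by scintillation counting. Reactions held at most 1% DMSO. Unwinding to ssDNA was resolved by PAGE and expressed as percent unwinding against untreated (0%) and heat-denatured (100%) controls. IC50 came from nonlinear regression.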

T1 sequence (P54132 whole entry): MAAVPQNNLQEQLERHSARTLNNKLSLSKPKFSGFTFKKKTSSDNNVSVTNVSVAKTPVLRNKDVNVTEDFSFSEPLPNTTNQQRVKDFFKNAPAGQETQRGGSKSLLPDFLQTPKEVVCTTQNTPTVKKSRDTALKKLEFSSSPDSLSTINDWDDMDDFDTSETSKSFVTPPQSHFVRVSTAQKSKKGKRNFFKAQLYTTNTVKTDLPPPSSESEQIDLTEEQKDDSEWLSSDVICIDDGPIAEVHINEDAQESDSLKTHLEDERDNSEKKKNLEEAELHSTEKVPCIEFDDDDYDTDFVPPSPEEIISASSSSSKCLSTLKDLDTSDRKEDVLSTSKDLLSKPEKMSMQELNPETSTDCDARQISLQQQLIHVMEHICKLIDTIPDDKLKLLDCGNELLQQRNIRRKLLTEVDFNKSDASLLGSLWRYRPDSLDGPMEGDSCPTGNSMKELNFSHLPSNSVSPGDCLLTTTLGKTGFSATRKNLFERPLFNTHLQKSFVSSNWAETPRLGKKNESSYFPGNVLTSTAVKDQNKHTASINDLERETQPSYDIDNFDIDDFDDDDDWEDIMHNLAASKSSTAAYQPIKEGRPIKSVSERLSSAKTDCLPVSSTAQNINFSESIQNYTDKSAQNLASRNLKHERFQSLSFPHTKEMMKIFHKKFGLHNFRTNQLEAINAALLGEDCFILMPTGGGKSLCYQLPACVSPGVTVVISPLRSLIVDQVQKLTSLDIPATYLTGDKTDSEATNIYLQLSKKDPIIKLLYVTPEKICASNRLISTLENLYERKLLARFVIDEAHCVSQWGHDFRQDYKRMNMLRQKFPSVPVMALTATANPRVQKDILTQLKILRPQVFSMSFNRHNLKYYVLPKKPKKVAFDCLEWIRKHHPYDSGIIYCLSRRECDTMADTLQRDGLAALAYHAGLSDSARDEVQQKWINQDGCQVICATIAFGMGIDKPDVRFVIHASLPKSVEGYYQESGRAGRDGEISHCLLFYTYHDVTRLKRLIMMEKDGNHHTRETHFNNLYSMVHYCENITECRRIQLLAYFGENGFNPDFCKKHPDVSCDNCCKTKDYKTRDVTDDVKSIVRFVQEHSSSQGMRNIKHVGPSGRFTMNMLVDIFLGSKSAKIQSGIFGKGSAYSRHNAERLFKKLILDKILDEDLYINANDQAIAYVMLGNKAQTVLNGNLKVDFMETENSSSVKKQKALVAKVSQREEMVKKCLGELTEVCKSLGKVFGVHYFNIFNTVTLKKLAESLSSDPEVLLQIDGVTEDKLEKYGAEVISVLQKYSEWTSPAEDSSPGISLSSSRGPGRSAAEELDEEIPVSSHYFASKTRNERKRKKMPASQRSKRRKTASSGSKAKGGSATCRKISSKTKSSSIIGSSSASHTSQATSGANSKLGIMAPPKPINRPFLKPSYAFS
Sequence of E. coli UvrD helicase (P03018 whole entry): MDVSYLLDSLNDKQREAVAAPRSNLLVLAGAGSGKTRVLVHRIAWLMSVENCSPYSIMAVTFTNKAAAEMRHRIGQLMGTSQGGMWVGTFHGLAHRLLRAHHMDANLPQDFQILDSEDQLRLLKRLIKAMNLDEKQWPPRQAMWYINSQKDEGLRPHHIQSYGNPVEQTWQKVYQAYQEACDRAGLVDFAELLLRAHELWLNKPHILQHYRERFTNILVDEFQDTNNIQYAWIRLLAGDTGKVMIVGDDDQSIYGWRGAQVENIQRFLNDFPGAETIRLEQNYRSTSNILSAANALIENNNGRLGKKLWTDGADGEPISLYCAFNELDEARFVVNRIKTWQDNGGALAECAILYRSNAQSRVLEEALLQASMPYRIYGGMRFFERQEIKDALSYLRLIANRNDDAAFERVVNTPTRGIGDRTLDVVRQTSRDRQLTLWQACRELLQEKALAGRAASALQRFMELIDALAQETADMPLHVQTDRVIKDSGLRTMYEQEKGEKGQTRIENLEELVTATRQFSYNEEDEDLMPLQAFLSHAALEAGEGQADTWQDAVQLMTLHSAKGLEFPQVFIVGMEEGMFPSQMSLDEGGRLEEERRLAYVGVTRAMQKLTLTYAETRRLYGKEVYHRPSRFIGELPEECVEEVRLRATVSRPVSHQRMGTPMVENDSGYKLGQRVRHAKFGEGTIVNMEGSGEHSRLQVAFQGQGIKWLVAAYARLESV
Sequence of RecQ5 (O94762 whole entry): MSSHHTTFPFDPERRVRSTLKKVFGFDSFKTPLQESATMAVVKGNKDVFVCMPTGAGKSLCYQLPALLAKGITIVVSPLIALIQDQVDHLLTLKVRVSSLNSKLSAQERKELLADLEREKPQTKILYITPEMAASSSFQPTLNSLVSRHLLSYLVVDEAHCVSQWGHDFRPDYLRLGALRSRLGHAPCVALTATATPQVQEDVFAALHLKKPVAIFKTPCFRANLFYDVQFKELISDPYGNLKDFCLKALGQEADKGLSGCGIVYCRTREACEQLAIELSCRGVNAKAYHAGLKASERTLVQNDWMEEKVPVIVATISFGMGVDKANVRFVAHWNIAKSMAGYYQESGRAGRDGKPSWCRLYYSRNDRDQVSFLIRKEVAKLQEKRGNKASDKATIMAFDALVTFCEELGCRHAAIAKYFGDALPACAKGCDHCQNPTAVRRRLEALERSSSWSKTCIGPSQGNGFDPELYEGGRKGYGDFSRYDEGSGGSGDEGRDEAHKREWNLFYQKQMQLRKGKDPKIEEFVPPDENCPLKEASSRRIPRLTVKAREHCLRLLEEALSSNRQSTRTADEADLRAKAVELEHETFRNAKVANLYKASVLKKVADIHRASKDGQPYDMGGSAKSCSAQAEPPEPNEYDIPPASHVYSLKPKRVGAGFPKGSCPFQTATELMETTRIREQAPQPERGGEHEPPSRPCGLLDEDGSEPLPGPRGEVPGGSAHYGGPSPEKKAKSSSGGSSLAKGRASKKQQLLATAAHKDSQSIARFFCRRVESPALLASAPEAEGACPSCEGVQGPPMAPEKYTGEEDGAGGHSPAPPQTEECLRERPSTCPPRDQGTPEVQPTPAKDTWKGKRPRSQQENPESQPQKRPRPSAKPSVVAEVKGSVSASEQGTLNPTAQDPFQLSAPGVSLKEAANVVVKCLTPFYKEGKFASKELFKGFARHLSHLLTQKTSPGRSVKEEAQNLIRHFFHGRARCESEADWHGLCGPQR
Sequence of WRN^short (WRN^500–946) (Q14191 500-946): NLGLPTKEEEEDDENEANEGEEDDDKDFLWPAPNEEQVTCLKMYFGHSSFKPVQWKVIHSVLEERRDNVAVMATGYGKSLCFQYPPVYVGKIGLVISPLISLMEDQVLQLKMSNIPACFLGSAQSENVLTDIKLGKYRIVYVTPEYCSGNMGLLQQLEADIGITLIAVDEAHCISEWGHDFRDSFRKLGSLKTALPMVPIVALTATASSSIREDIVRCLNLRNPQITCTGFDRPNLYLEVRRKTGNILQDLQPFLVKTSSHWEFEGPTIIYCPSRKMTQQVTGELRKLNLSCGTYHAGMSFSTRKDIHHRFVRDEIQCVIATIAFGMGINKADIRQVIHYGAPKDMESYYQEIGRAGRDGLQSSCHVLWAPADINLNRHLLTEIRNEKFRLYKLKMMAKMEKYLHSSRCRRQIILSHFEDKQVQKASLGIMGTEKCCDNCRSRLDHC
Sequence of WRN^long (full length WRN) (Q14191 whole entry): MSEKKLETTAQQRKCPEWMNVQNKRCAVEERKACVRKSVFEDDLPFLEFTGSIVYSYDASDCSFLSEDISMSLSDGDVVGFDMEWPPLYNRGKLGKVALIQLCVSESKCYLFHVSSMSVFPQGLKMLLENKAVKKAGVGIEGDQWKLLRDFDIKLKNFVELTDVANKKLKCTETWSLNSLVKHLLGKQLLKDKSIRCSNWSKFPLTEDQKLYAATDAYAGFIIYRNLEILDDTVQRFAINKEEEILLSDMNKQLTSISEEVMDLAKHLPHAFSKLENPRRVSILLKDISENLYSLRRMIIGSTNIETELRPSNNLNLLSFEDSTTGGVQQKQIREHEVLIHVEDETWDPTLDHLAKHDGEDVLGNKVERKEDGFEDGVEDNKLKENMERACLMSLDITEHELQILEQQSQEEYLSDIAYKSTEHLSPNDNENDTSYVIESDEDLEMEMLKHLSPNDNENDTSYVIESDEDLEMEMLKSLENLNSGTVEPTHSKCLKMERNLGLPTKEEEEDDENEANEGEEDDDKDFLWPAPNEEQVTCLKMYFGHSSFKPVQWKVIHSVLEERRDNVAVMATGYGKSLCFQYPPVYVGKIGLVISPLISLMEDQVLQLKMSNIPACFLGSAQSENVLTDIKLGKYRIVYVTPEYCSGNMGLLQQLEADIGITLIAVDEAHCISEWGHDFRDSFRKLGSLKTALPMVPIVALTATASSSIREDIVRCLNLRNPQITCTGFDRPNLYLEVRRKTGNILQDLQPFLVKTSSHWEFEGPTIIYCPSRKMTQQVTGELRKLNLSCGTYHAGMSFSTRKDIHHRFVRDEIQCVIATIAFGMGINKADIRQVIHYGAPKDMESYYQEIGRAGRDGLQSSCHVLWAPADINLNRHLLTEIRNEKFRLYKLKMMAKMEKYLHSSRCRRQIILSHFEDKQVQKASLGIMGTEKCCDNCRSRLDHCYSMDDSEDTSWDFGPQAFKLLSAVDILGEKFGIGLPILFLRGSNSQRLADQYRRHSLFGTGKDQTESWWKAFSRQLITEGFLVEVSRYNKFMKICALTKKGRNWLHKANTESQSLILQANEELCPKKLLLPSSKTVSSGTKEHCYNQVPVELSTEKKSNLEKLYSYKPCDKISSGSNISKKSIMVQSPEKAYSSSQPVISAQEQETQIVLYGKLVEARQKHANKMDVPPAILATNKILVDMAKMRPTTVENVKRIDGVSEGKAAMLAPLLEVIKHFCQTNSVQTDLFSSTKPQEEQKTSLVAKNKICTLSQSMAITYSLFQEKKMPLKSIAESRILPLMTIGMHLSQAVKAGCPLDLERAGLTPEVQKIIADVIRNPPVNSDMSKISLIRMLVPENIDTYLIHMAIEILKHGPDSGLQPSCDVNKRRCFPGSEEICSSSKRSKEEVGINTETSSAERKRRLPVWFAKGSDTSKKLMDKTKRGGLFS
Sequence of BLM^full-length (P54132 whole entry): as the sequence (P54132 whole entry) above

Q: `O=C(Nc1ccc(F)c(C(F)(F)F)c1)Nc1nnc(-c2ccncc2)s1` [ML216] was tested. Which IC50 (WRN^short (WRN^500–946)) did it give?
A: The IC50 was 12.6 µM.

Q: What about the “sensitivity of full length WRN versus WRN^500–946 (based on IC50 values)” value [1] of the same compound?
A: Its value is 2.5 fold.

Q: What about the “inhibition of BLM's G-quadruplex disrupting activity” value (BLM [2]) of the same compound?
A: Its value is “only very modest inhibition”.

Q: And the “inhibition of disruption of the D-loop substrate” value (BLM [2]; 50 µM)?
A: The value was “only at high concentrations”.

Q: And the “inhibition of disruption of the Holliday junction substrate” value (BLM [2]; 50 µM)?
A: Its value is “only at high concentrations”.

Q: And the γ-H2AX focus formation (PSNG13 cells [3])?
A: The γ-H2AX focus formation was “no significant effect”.

Q: And the “effect on cell proliferation” value (PSNF5 cells [4])?
A: Its value is “inhibitor of the proliferation of PSNF5 cells”.

Q: What about the “frequency of sister chromatid exchanges (SCEs)” value (PSNG13 cells [5]) of the same compound?
A: The value was “not in PSNG13 cells”.

Q: What about the sensitivity to aphidicolin (PSNF5 cells [6]) of the same compound?
A: Its sensitivity to aphidicolin is “increased the sensitivity”.

Q: And the “effect on DNA binding by BLM (fluorescence polarization)” value (BLM [7])?
A: The value was “inhibits the ability of BLM to bind DNA”.

Q: And the “effect on DNA binding by BLM (EMSA)” value (BLM [8])?
A: Its value is “displacement of either ssDNA or forked duplex DNA from a complex with BLM”.

Q: And the sensitivity to aphidicolin (PSNG13 cells [9])?
A: The sensitivity to aphidicolin was “no sensitizing effect”.

Q: And the γ-H2AX focus formation (PSNF5 cells [10])?
A: The γ-H2AX focus formation was “statistically significant reduction”.

Q: What about the “frequency of sister chromatid exchanges (SCEs)” value (PSNF5 cells [11]) of the same compound?
A: The value was “statistically significant increase”.

Q: What about the “frequency of SCEs, short exposure” value (PSNF5 cells [11]; present only during the last 8 hours) of the same compound?
A: Its value is “statistically significant increase in the frequency of SCEs”.

Q: And the IC50 (RecQ1)?
A: The IC50 was greater than 50 µM.

Q: What about the “inhibition of helicase activity” value (RecQ1; at 50 µM) of the same compound?
A: Its value is “only very modest inhibition”.

Q: What about the “cell cycle arrest in G1/S or G2/M” value (human cells) of the same compound?
A: Its value is “did not cause cell cycle arrest”.

Q: And the “phosphorylation of ATM or ATR targets, including CHK1 and CHK2” value (human cells)?
A: Its value is “did not appear to cause phosphorylation”.

Q: And the “effect on cell proliferation” value (PSNG13 cells [12])?
A: The value was “not of PSNG13 cells”.

Q: And the “mode of inhibition of ATPase activity with respect to ATP” value (BLM [13])?
A: Its value is “non-competitive”.

Q: What about the IC50 (E. coli UvrD helicase) of the same compound?
A: The IC50 was greater than 50 µM.

Q: What about the “inhibition of helicase activity” value (E. coli UvrD helicase; at 50 µM) of the same compound?
A: Its value is “only very modest inhibition”.

Q: And the “sensitivity of BLM versus WRN (based on IC50 values)” value (BLM^full-length)?
A: Its value is 1.7 fold.

Q: And the “sensitization to aphidicolin, WRN^+ versus WRN^− cells” value (WRN^+ and WRN^− cells [14])?
A: The value was “similarly sensitized both cell types”.

Q: What about the “inhibition of proliferation, WRN^+ versus WRN^− cells” value (WRN^+ and WRN^− cells [15]) of the same compound?
A: Its value is “equally well”.

Q: What about the IC50 (RecQ5) of the same compound?
A: Its IC50 is greater than 50 µM.

Q: What about the “inhibition of helicase activity” value (RecQ5; at 50 µM) of the same compound?
A: The value was “only very modest inhibition”.

Q: What does the source list for `O=C(Nc1ccc(Cl)c(Cl)c1)Nc1nnc(-c2ccncc2)s1` [MLS000559245]?
A: activity in fluorescence-based screening assay (BLM^636–1298): showed activity; activity in radioactivity-based helicase assay (BLM [16]): showed activity
